# Key:
# [1] = Inhibition of Sprague-Dawley rat brain FTase by continuous fluorescence assay
# How it was run: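 Enzyme source: cytosolic fraction (100 000g supernatant) of brains from male Sprague–Dawley rats aged 9–10 weeks, kept at -80 °C. Reaction: 50 mM Tris-HCl pH 7.5, 5 mM MgCl2, 10 μM ZnCl2, 5 mM DTT, 0.01% n-dodecyl-β-D-maltoside, 5.4 mg/mL cytosolic protein, 1.3 μM dansyl-CVIM, 25 μM FPP. Run at 25 °C, fluorescence (ex 340/em 505 nm) recorded 10 min. IC50 obtained by fitting ΔF/Δt versus inhibitor concentration.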
# L1210 = assay: Growth inhibition of mouse L1210 cells by MTT assay after 72 hrs; type: functional, cell-based; details: L1210, 72 h
# How it was run: (§1)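 Cells (H-Ras-transformed NIH3T3 fibroblasts; K-Ras-transformed DLD-1 colon adenocarcinoma; L-1210 leukaemia) grown in RPMI + 10% fetal calf serum. Seeded and allowed to grow 24 h, then exposed to a range of inhibitor concentrations for 72 h, 1% DMSO final. Growth read by colorimetric MTT assay; EC50 derived.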
# [2] = Inhibition of Sprague-Dawley rat brain GGTI by continuous fluorescence assay
# How it was run: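 GGT-I source: rat brain cytosol (male Sprague–Dawley, 100 000g supernatant). Buffer: 50 mM Tris-HCl pH 7.5, 5 mM MgCl2, 10 μM ZnCl2, 5 mM DTT, 0.01% dodecyl maltoside, 5.4 mg/mL protein, 4 μM dansyl-GCVLL, 10 μM GGPP. Incubated at 25 °C; fluorescence followed for 10 min at ex 340/em 505 nm. IC50 taken from sigmoid fit of rate against inhibitor concentration.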
# NIH3T3 = assay: Growth inhibition of H-Ras transformed […] cells by MTT assay after 72 hrs; type: functional, cell-based; details: Mus musculus, NIH3T3, 72 h; how it was run: as §1
# DLD-1 = assay: Growth inhibition of human DLD1 cells by MTT assay after 72 hrs; type: functional, cell-based; details: DLD-1, 72 h; how it was run: as §1
SMILES,IC50 [1],EC50 (L1210),IC50 [2],EC50 (NIH3T3),EC50 (DLD-1)
COC(=O)[C@H](CCSC)N(C(=O)c1ccccc1)C1CCN(Cc2cncn2Cc2ccccc2)CC1,397 nM,–,–,–,–
COC(=O)[C@H](CCSC)N(C(=O)c1ccccc1)C1CCN(Cc2cncn2Cc2ccc(C(F)(F)F)cc2)CC1,43.9 nM,–,–,–,–
COC(=O)[C@H](CCSC)N(C(=O)c1ccccc1)C1CCN(Cc2cncn2Cc2ccc(C#N)cc2)CC1,4.6 nM,20 nM,> 2000 nM,1330 nM,9200 nM
COC(=O)[C@H](CCSC)N(C(=O)c1ccccc1)C1CCN(C(=O)C(N)CS)CC1 (stereo partly specified),22.8 nM,> 10000 nM,> 100 nM,–,18100 nM
CSCC[C@H](NC(=O)c1ccc(NC(=O)[C@@H](N)CS)cc1)C(=O)O,72 nM,–,> 100 nM,–,–
CSCC[C@H](NC(=O)[C@H](Cc1ccccc1)NC[C@@H](NC[C@@H](N)CS)C(C)C)C(=O)O,34 nM,–,> 5000 nM,–,–
COC(=O)[C@H](CCSC)N(C(=O)c1ccccc1)C1CCN(Cc2cncn2Cc2ccc(OC)cc2)CC1,575 nM,–,–,–,–
N#Cc1ccc(Cn2cncc2CN2CCC(N(C(=O)c3ccccc3)[C@@H](Cc3ccccc3)C(=O)O)CC2)cc1,54.1 nM,–,> 2000 nM,–,–
CSCC[C@@H](C(=O)O)N(C(=O)c1ccccc1)C1CCN(Cc2cncn2Cc2ccc(C#N)cc2)CC1,10 nM,–,> 2000 nM,–,–
COC(=O)[C@H](Cc1ccccc1)N(C(=O)c1ccccc1)C1CCN(Cc2cncn2Cc2ccc(C#N)cc2)CC1,22 nM,–,> 2000 nM,–,–
COC(=O)[C@H](CCSC)N(Cc1ccccc1)C1CCN(Cc2cncn2Cc2ccc(C#N)cc2)CC1,2.35 nM,> 5000 nM,> 2000 nM,–,12900 nM
CCC(C)[C@@H](C(=O)OC)N(C(=O)c1ccccc1)C1CCN(Cc2cncn2Cc2ccc(C#N)cc2)CC1 (stereo partly specified),32.7 nM,–,> 2000 nM,–,–
CC(C)C[C@H](NC(=O)c1ccc(NC(=O)[C@@H](N)CS)cc1-c1ccccc1)C(=O)O,56.2 nM,–,12.4 nM,–,–
COC(=O)[C@H](CCSC)N(C(=O)c1ccccc1)C1CCN(Cc2cncn2Cc2ccc(C)cc2)CC1,600 nM,–,–,–,–

# Source: ChEMBL document CHEMBL1149307, “Potent and selective farnesyl transferase inhibitors” (J Med Chem, 2004)
